Experiments:
Mu-type opioid receptor = Mu-type opioid receptor (Homo sapiens, UniProt P35372); experiment: Displacement of [3H]DAMGO from human mu opioid receptor expressed in CHO cells after 120 mins by liquid scintillation counting
How it was run: (§1)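 Membranes from CHO cells stably expressing human μ, δ or κ opioid receptor. Radioligands: μ 1.3 nM [3H]DAMGO, δ 1.2 nM [3H]DPDPE, κ 1.7 nM [3H]U69,593; nonspecific with 1 μM of the matching unlabelled ligand.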

[1] = biological target: Delta-type opioid receptor (Homo sapiens, UniProt P41143); experiment: Displacement of [3H]DPDPE from human delta opioid receptor expressed in CHO cells after 120 mins by liquid scintillation counting; how it was run: as §1
[2] = biological target: Sigma non-opioid intracellular receptor 1 (Rattus norvegicus, UniProt Q9R0C9); experiment: Displacement of [3H](+)-pentazocine from sigma 1 receptor in rat brain homogenates after 120 mins by liquid scintillation counting
How it was run: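 σ1 sites labelled with 5 nM [3H](+)-pentazocine in rat brain homogenate; nonspecific binding defined with 10 μM haloperidol. Up to 12 competitor concentrations, incubated 120 min at 25 °C. Terminated by vacuum filtration onto PEI-soaked GF/B filters, bound radioactivity counted by liquid scintillation. Ki obtained by Cheng–Prusoff.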

[3] = biological target: Kappa-type opioid receptor (Homo sapiens, UniProt P41145); experiment: Displacement of [3H]U69,593 from human kappa opioid receptor expressed in CHO cells after 120 mins by liquid scintillation counting; how it was run: as §1
Chain of Kappa-type opioid receptor (P41145 whole entry): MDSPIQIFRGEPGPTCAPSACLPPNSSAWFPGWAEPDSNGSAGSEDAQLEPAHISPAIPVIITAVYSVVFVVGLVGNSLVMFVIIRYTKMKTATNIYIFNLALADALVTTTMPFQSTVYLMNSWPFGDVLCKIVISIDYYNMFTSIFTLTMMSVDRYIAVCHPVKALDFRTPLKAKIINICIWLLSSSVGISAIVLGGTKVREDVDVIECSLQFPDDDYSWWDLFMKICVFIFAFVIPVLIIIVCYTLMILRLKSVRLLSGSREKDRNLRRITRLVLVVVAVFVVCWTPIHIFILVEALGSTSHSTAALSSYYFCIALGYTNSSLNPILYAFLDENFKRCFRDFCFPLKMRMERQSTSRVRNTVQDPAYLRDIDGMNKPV

Chain of Mu-type opioid receptor (P35372 whole entry): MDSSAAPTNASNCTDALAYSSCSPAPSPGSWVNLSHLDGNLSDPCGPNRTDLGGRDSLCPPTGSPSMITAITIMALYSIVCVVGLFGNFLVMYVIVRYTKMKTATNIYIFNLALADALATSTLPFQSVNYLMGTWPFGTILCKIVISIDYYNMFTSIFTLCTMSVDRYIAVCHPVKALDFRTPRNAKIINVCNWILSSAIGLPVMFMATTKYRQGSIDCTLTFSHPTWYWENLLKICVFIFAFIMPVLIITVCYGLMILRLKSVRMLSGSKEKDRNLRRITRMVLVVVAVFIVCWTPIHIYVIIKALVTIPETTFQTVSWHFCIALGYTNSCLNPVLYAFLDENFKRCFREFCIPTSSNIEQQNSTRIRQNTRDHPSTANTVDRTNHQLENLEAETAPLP
Chain of Delta-type opioid receptor (P41143 whole entry): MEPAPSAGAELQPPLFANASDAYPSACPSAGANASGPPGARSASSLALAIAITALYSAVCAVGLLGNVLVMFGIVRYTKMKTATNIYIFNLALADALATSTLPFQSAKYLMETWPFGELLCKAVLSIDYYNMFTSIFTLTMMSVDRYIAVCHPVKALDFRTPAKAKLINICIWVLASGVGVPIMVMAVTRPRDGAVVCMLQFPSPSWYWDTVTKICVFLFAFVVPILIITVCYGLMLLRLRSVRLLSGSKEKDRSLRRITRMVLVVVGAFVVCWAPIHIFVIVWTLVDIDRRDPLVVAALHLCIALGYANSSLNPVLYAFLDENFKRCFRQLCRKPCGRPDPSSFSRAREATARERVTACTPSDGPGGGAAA
Chain of Sigma non-opioid intracellular receptor 1 (Q9R0C9 whole entry): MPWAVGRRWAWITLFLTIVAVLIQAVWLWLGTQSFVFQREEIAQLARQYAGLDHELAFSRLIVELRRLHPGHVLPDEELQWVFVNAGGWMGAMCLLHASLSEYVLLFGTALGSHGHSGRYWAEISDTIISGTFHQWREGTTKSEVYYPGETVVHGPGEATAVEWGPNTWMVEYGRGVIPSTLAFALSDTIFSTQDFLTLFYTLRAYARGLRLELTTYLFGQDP

Structure (SMILES)	Ki (Mu-type opioid receptor) [µM]	Ki [1] [µM]	Ki [2] [µM]	Ki [3] [µM]
CN(CCc1ccccc1)[C@H]1CCCC[C@@H]1O	> 10	> 10	0.12	> 10
CN(C)[C@H]1CCCC[C@@H]1OC/C=C/c1ccccc1	4.2	> 10	0.0046	> 10
CN(CCCc1ccccc1)[C@H]1CCCC[C@@H]1OCCCc1ccccc1	3.1	6.2	0.79	2.2
CN(CCCc1ccccc1)[C@H]1CCCC[C@@H]1O	–	> 10	0.019	> 10
CN(CCc1ccccc1)[C@H]1CCCC[C@@H]1OCCCc1ccccc1	1.6	> 10	0.084	–
CN(C)[C@H]1CCCC[C@@H]1OCCCc1ccccc1	2.3	> 10	0.059	> 10

Source: BindingDB's records for doi:10.1016/j.bmc.2013.06.068 (University of Maryland, 2013)
